Reference: paper PMC2788160 (Nutrition Research and Practice, 2009)

What was measured:
Caco-2 cell monolayer = assay: Apical-to-basolateral uptake in Caco-2 differentiated monolayer; type: in vitro ADME, human; details: for Conc. of aloe-emodin in basolateral side / Conc. of aloin in basolateral side: 1 hr, 37℃; for Absorption percent: Caco-2 cells over 1 hour
Outline: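 Caco-2 (passages 26-48; high-glucose DMEM, 10% FBS, 1% nonessential amino acids) on Transwell inserts at 5×10^4 cells/cm2, 18-24 days; TEER >550 Ω·cm2. Apical compound at 5, 10, 50 µM final (DMSO, diluted in HBSS, pH 6.0); basolateral HBSS pH 7.4; 1 hr, 37℃. C18 HPLC with/without sulfatase H-5 (45 min, 37℃) gives parent and conjugates; % absorption = basolateral×100/apical concentration.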

[1] = test system: everted gut sac (rat small intestine); assay: Everted gut sac model uptake into serosal side; type: in vitro ADME; details: 10 µM, 1 hr; Fig. 2
Outline: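 Rats fasted overnight; small intestine flushed with 0.9% NaCl, everted in warm oxygenated TC 199 medium, filled, cut into ~2.5 cm sacs from upper/mid-jejunum (12-15 per experiment). Sacs incubated 1 hr, 37℃ in 6 ml oxygenated medium with 10 µM compound; serosal fluid collected, volume from sac weights. HPLC with/without sulfatase (difference = conjugates); uptake per mg tissue protein (modified Lowry, BSA standard).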

## O=C1c2cccc(O)c2C(=O)c2c(O)cc(CO)cc21 [aloe-emodin]
Caco-2 cell monolayer; 5 μM apical treatment
  Conc. of aloe-emodin in basolateral side: 0.13 nmol/cm^2 culture area
Caco-2 cell monolayer; 10 μM apical treatment
  Conc. of aloe-emodin in basolateral side: 0.86 nmol/cm^2 culture area
Caco-2 cell monolayer; 50 μM apical treatment
  Conc. of aloe-emodin in basolateral side: 2.51 nmol/cm^2 culture area

## CC(=O)Cc1cc(=O)c2c(C)cc(O)c([C@@H]3O[C@H](CO)[C@@H](O)[C@H](O)[C@H]3O)c2o1 [aloesin]
Caco-2 cell monolayer; 5 μM
  Absorption percent: 7.61%
Caco-2 cell monolayer; 10 μM
  Absorption percent: 13.64%
Caco-2 cell monolayer; 50 μM
  Absorption percent: 8.14%
[1]
  % absorption in everted gut sac compared to Caco-2 monolayer: more aloesin were shown to be absorbed in the gut sac compared to the Caco-2 monolayer

## O=C1c2c(O)cccc2C([C@@H]2O[C@H](CO)[C@@H](O)[C@H](O)[C@H]2O)c2cc(CO)cc(O)c21 (stereo partly shown) [aloin]
Caco-2 cell monolayer; 5 μM apical treatment
  Conc. of aloin in basolateral side: 0.11 nmol/cm^2 culture area
Caco-2 cell monolayer; 10 μM apical treatment
  Conc. of aloin in basolateral side: 0.42 nmol/cm^2 culture area
Caco-2 cell monolayer; 50 μM apical treatment
  Conc. of aloin in basolateral side: 1.99 nmol/cm^2 culture area
